Tests used:
Assay type in all cases: functional
CAKI-1 = assay: Cytotoxicity against human Caki1 cells after 48 hrs by sulforhodamine B assay; conditions: CAKI-1, 48 h
Summary of the method: (§1)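 NCI 60-panel screen. Cells were grown in RPMI 1640 with 5% FBS and L-glutamine and plated at 5000–40,000 cells/well according to doubling time. They were preincubated 24 h at 37 °C, 5% CO2, then exposed 48 h to five 10-fold dilutions. Adherent cells were fixed with cold TCA, final 10%; suspension cells were fixed after settling. Cells were stained with 0.4% SRB and read at 515 nm. Tz/C/Ti growth curves gave GI50, TGI and LC50.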

HCC 2998 [1] = assay: Cytotoxicity against human HCC2998 cells after 48 hrs by sulforhodamine B assay; conditions: HCC 2998, 48 h; summary of the method: as §1
U-251 [2] = assay: Growth inhibition of human U251 cells at 10 uM after 48 hrs by sulforhodamine B assay; conditions: U-251, 48 h, read-out: GI
Summary of the method: (§2)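 NCI-60 single-dose screen. Cells grown in RPMI 1640 with 5% FBS and L-glutamine, plated at 5000–40,000 cells/well by doubling time, and preincubated 24 h at 37 °C, 5% CO2. Compound stocks in DMSO, added at one concentration, then incubated 48 h. Adherent cells fixed with cold TCA (10% final), stained with 0.4% SRB, dye solubilized in 10 mM Tris base, A515 read. Reported as percent growth relative to untreated control.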

RXF 393 = assay: Cytotoxicity against human RXF393 cells after 48 hrs by sulforhodamine B assay; conditions: RXF 393, 48 h; summary of the method: as §1
PC-3 [3] = assay: Growth inhibition of human PC3 cells at 10 uM after 48 hrs by sulforhodamine B assay; conditions: PC-3, 48 h, read-out: GI
Summary of the method: (§3)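 NCI one-dose primary screen at 10 (printed mM) across the 60-line panel. Cells in RPMI 1640 with 5% FBS and 2 mM L-glutamine, plated at 5000–40,000 cells/well and incubated 24 h before dosing. Exposure 48 h at 37 °C, 5% CO2. Adherent cells were fixed with cold TCA, suspension cells fixed after settling. SRB stain, absorbance 515 nm. Reported as percent growth of treated cells relative to control.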

UO-31 = assay: Growth inhibition of human UO31 cells at 10 uM after 48 hrs by sulforhodamine B assay; conditions: UO-31, 48 h, read-out: GI; summary of the method: as §2
CCRF-CEM = assay: Growth inhibition of human CCRF-CEM cells at 10 uM after 48 hrs by sulforhodamine B assay; conditions: read-out: GI; summary of the method: as §3
NCI-H460 [4] = assay: Growth inhibition of human NCI-H460 cells at 10 uM after 48 hrs by sulforhodamine B assay; conditions: NCI-H460, 48 h, read-out: GI; summary of the method: as §3
HCC 2998 [5] = assay: Growth inhibition of human HCC2998 cells at 10 uM after 48 hrs by sulforhodamine B assay; conditions: HCC 2998, 48 h, read-out: GI; summary of the method: as §3
OVCAR-4 = assay: Cytotoxicity against human OVCAR4 cells after 48 hrs by sulforhodamine B assay; conditions: OVCAR-4, 48 h; summary of the method: as §1
[6] = Growth inhibition of human Hs 578T cells at 10 uM after 48 hrs by sulforhodamine B assay; conditions: read-out: GI; summary of the method: as §3
HCT-116 [7] = assay: Growth inhibition of human HCT116 cells at 10 uM after 48 hrs by sulforhodamine B assay; conditions: HCT-116, 48 h, read-out: GI; summary of the method: as §3
SNB-19 = assay: Cytotoxicity against human SNB19 cells after 48 hrs by sulforhodamine B assay; conditions: SNB-19, 48 h; summary of the method: as §1
M14 = assay: Growth inhibition of human M14 cells at 10 uM after 48 hrs by sulforhodamine B assay; conditions: M14, 48 h, read-out: GI; summary of the method: as §3
PC-3 [8] = assay: Cytotoxicity against human PC3 cells after 48 hrs by sulforhodamine B assay; conditions: PC-3, 48 h; summary of the method: as §1
HOP-62 = assay: Growth inhibition of human HOP62 cells at 10 uM after 48 hrs by sulforhodamine B assay; conditions: HOP-62, 48 h, read-out: GI; summary of the method: as §3
U-251 [9] = assay: Cytotoxicity against human U251 cells after 48 hrs by sulforhodamine B assay; conditions: U-251, 48 h
Summary of the method: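 NCI 60 panel five-dose screen. Cells in RPMI 1640 with 5% FBS and 2 mM L-glutamine, plated at 5000–40,000 cells/well and preincubated 24 h. Compounds were tested at five 10-fold concentrations (0.01–100) for 48 h at 37 °C, 5% CO2. Cells were fixed with TCA and stained with SRB, absorbance 515 nm. GI50, TGI and LC50 were taken from % growth curves against time-zero and control.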

BT-549 = assay: Cytotoxicity against human BT549 cells after 48 hrs by sulforhodamine B assay; conditions: BT-549, 48 h; summary of the method: as §1
MDA-MB-468 = assay: Cytotoxicity against human MDA-MB-468 cells after 48 hrs by sulforhodamine B assay; conditions: MDA-MB-468, 48 h; summary of the method: as §1
SN12C = assay: Cytotoxicity against human SN12C cells after 48 hrs by sulforhodamine B assay; summary of the method: as §1
HOP-92 = assay: Cytotoxicity against human HOP92 cells after 48 hrs by sulforhodamine B assay; conditions: HOP-92, 48 h; summary of the method: as §1
RPMI-8226 = assay: Growth inhibition of human RPMI8226 cells at 10 uM after 48 hrs by sulforhodamine B assay; conditions: RPMI-8226, 48 h, read-out: GI; summary of the method: as §3
MCF7 = assay: Growth inhibition of human MCF7 cells at 10 uM after 48 hrs by sulforhodamine B assay; conditions: MCF7, 48 h, read-out: GI; summary of the method: as §3
COLO 205 = assay: Cytotoxicity against human COLO205 cells after 48 hrs by sulforhodamine B assay; conditions: COLO 205, 48 h; summary of the method: as §1
SW-620 = assay: Cytotoxicity against human SW620 cells after 48 hrs by sulforhodamine B assay; conditions: SW-620, 48 h; summary of the method: as §1
HCT-116 [10] = assay: Cytotoxicity against human HCT116 cells after 48 hrs by sulforhodamine B assay; conditions: HCT-116, 48 h; summary of the method: as §1
NCI-H460 [11] = assay: Cytotoxicity against human NCI-H460 cells after 48 hrs by sulforhodamine B assay; conditions: NCI-H460, 48 h; summary of the method: as §1
[12] = read-out: LC50 (the source's name)

Compound `O=C(CCc1nnc(-c2ccc(Cl)cc2Cl)o1)c1nc2ccccc2[nH]1` has a GI50 (CAKI-1) of 3.49 µM, a TGI (CAKI-1) of 41.1 µM and a CC50 (CAKI-1; [12]) of 100 µM. The GI50 (HCC 2998 [1]) was 6.52 µM, the TGI (HCC 2998 [1]) was 32.3 µM and the CC50 (HCC 2998 [1]; [12]) was 100 µM. It also gave an inhibition of growth at 10 µM (U-251 [2]) of 47.5%, a GI50 (RXF 393) of 4.3 µM and a TGI (RXF 393) of 49.7 µM. The CC50 (RXF 393; [12]) was 100 µM, the inhibition of growth at 10 µM (PC-3 [3]) was 46.9% and the inhibition of growth at 10 µM (UO-31) was 48%. For the same compound, the inhibition of growth at 10 µM (CCRF-CEM) was 52.7%, the inhibition of growth at 10 µM (NCI-H460 [4]) was 22.7% and the inhibition of growth at 10 µM (HCC 2998 [5]) was 34.1%. The GI50 (OVCAR-4) was 5.93 µM, the TGI (OVCAR-4) was 100 µM and the CC50 (OVCAR-4; [12]) was 100 µM. It also gave an inhibition of growth at 10 µM [6] of 17.7%, an inhibition of growth at 10 µM (HCT-116 [7]) of 77.9% and a GI50 (SNB-19) of 17.4 µM. For the same compound, the TGI (SNB-19) was 100 µM, the CC50 (SNB-19; [12]) was 100 µM and the inhibition of growth at 10 µM (M14) was 44.2%. The GI50 (PC-3 [8]) was 3.71 µM, the TGI (PC-3 [8]) was 100 µM and the CC50 (PC-3 [8]; [12]) was 100 µM. For the same compound, the inhibition of growth at 10 µM (HOP-62) was 28.4%, the GI50 (U-251 [9]) was 10.9 µM and the TGI (U-251 [9]) was 77.6 µM. It also gave a CC50 (U-251 [9]; [12]) of 100 µM, a GI50 (BT-549) of 7.54 µM and a TGI (BT-549) of 92.5 µM. The CC50 (BT-549; [12]) was 100 µM, the GI50 (MDA-MB-468) was 797 nM and the TGI (MDA-MB-468) was 12.2 µM. It also gave a CC50 (MDA-MB-468; [12]) of 100 µM, a GI50 (SN12C) of 6.22 µM and a TGI (SN12C) of 56.9 µM. The CC50 (SN12C; [12]) was 100 µM, the GI50 (HOP-92) was 1770 nM and the TGI (HOP-92) was 15.8 µM. The CC50 (HOP-92; [12]) was 100 µM, the inhibition of growth at 10 µM (RPMI-8226) was 69.1% and the inhibition of growth at 10 µM (MCF7) was 55.3%. The GI50 (COLO 205) was 2660 nM, the TGI (COLO 205) was 7.08 µM and the CC50 (COLO 205; [12]) was 100 µM. For the same compound, the GI50 (SW-620) was 3.46 µM, the TGI (SW-620) was 16.3 µM and the CC50 (SW-620; [12]) was 74.3 µM. It also gave a GI50 (HCT-116 [10]) of 3.33 µM, a TGI (HCT-116 [10]) of 13.5 µM and a CC50 (HCT-116 [10]; [12]) of 52.5 µM. It also gave a GI50 (NCI-H460 [11]) of 4.99 µM, a TGI (NCI-H460 [11]) of 28.6 µM and a CC50 (NCI-H460 [11]; [12]) of 100 µM.

Reference: ChEMBL document CHEMBL2040797, “Synthesis of benzimidazoles bearing oxadiazole nucleus as anticancer agents” (2012)
